From ChEMBL document CHEMBL1667760, “Synthesis and biological evaluation of 3,5-diaryl isoxazoline/isoxazole linked 2,3-dihydroquinazolinone hybrids as anticancer agents” (2011)
Where a name gives a salt, the structure may show the parent alone. Activity calls are given as the source filed them. The rule behind the calls is not given here.

Key:
A549 = assay: Cytotoxicity against human A549 cells after 48 hrs by sulforhodamine B assay; assay type: functional; settings: A549, 48 h, read-out: GI50
Outline: (§1)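 Cells were grown in RPMI 1640 with 10% FBS and 2 mM L-glutamine, plated at densities set by doubling time, and pre-incubated 24 h at 37 °C, 5% CO2. Drugs were tested at 0.1, 1, 10 and 100 µM in triplicate wells for 48 h continuous exposure. Cells were fixed with 10% TCA (final) and stained with 0.4% SRB. A540 was read against a 690 nm reference, and percent growth was calculated relative to control. Experiments were repeated three times.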

PC-3 = assay: Cytotoxicity against human PC3 cells after 48 hrs by sulforhodamine B assay; assay type: functional; settings: PC-3, 48 h, read-out: GI50; outline: as §1
OVCAR-8 = assay: Cytotoxicity against human OVCAR8 cells after 48 hrs by sulforhodamine B assay; assay type: functional; settings: OVCAR-8, 48 h, read-out: GI50
Outline: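 Run by the NCI 60-cell-line screen. A one-dose pre-test was done first, followed by the main test over a 5-log dose range (10^-4 to 10^-8 M). Results are reported as log molar GI50 (50% net growth inhibition), TGI (total growth inhibition) and LC50 (50% net cell death), with mean-graph midpoints across all lines.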

A2780 = assay: Cytotoxicity against human A2780 cells after 48 hrs by sulforhodamine B assay; assay type: functional; settings: A2780, 48 h; outline: as §1
KB = assay: Cytotoxicity against human KB cells after 48 hrs by sulforhodamine B assay; assay type: functional; outline: as §1
MCF7 [1] = assay: Induction of apoptosis in human MCF7 cells assessed as nuclear fragmentation at 2.5 uM after 48 hrs by DAPI staining; assay type: functional, cell-based
Outline: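 MCF-7 cells grown on glass coverslips and incubated 48 h with or without compound. Fixed in 3% paraformaldehyde/0.02% glutaraldehyde in PBS, stained with DAPI, and nuclear morphology examined by fluorescence microscopy.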

Tubulin (Homo sapiens) = Tubulin (Homo sapiens) (UniProt P68371+Q9H4B7+P0DPH7+P68366+Q13509+Q71U36+P04350+Q3ZCM7+P07437+P68363+Q9BQE3+Q6PEY2+Q13885+Q9BVA1+Q9BUF5); settings: MCF7, 2.5 uM
MCF7 [2] = assay: Cell cycle arrest in human MCF7 cells assessed as accumulation at G0 phase at 5 uM after 24 hrs using propidium iodide staining by flow cytometry relative to control; assay type: functional
Outline: (§2)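 MCF-7 cells were seeded at 5×10^5 per 60 mm dish and grown 24 h. They were then exposed to 5 uM compound for a further 24 h, with untreated control cells alongside. Cells were trypsinised, fixed in ice-cold 70% ethanol (4 °C, 30 min), treated with 1 mg/ml RNase A (37 °C, 30 min) and stained with propidium iodide/citrate/Triton solution. DNA content was read by flow cytometry on 20,000 events.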

MCF7 [3] = assay: Cell cycle arrest in human MCF7 cells assessed as accumulation at G1 phase at 5 uM after 24 hrs using propidium iodide staining by flow cytometry relative to control; assay type: functional; outline: as §2
MCF7 [4] = assay: Cell cycle arrest in human MCF7 cells assessed as accumulation at S phase at 5 uM after 24 hrs using propidium iodide staining by flow cytometry relative to control; assay type: functional; outline: as §2
MCF7 [5] = assay: Cell cycle arrest in human MCF7 cells assessed as accumulation at G2/M phase at 5 uM after 24 hrs using propidium iodide staining by flow cytometry relative to control; assay type: functional; outline: as §2
MCF7 [6] = assay: Reduction of cyclin A expression in human MCF7 cells at 5 uM after 24 hrs by Western blotting; assay type: functional, cell-based
Outline: (§3)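 MCF-7 cells, kept in DMEM with 10% fetal calf serum at 37 °C under 5% CO2, treated 24 h. Lysis in ice-cold RIPA with protease inhibitors; Bradford quantitation; 30 µg protein per lane on 12% SDS-PAGE, then PVDF. Primary antibodies (1:500) at 4 °C overnight; HRP secondary (1:2000); chemiluminescence detection; β-actin loading control.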

MCF7 [7] = assay: Induction of apoptosis in human MCF7 cells assessed as increase of cleaved PARP level at 5 uM after 24 hrs by Western blotting; assay type: functional, cell-based; outline: as §3

`COc1cc(C2NC(=O)c3ccccc3N2)ccc1OCCCCCOc1cc(C2CC(c3cc(OC)c(OC)c(OC)c3)=NO2)ccc1OC` (stereo unspecified) gave a GI50 (A549) of 160 nM, a GI50 (PC-3) of 2400 nM and a GI50 (OVCAR-8) of 140 nM. For the same compound, the GI50 (A2780) was greater than 100 µM and the GI50 (KB) was 27 µM.

With `COc1ccc(C2NC(=O)c3ccccc3N2)cc1OCCCCOc1c(OC)cc(-c2cc(-c3cc(OC)c(OC)c(OC)c3)no2)cc1OC` (stereo unspecified) the GI50 (A549) was 180 nM, the GI50 (PC-3) was 2000 nM and the GI50 (OVCAR-8) was 25000 nM. It also gave a GI50 (A2780) of 2 µM and a GI50 (KB) of 26 µM.

In the case of `COc1cc(C2NC(=O)c3ccccc3N2)ccc1OCCCOc1c(OC)cc(C2=NOC(c3cc(OC)c(OC)c(OC)c3)C2)cc1OC` (stereo unspecified), the GI50 (A549) is reported as 20000 nM, the GI50 (PC-3) is reported as 520 nM and the GI50 (OVCAR-8) is reported as 280 nM. The GI50 (A2780) was greater than 100 µM and the GI50 (KB) was 22 µM.

Work on `COc1ccc(-c2cc(-c3cc(OC)c(OC)c(OC)c3)on2)cc1OCCCCOc1cc(C2NC(=O)c3ccccc3N2)ccc1OC` (stereo unspecified) yielded a GI50 (A549) greater than 100000 nM, a GI50 (PC-3) of 2100 nM and a GI50 (OVCAR-8) of 150 nM. The GI50 (A2780) was greater than 100 µM and the GI50 (KB) was greater than 100 µM.

`COC(=O)Nc1nc2cc(C(=O)c3cccs3)ccc2[nH]1` was tested, and the Activity (MCF7 [1]) was “Active” and the inhibition (Tubulin (Homo sapiens)) was “Active”.

`COc1ccc(/C=C\c2cc(OC)c(OC)c(OC)c2)cc1O` [COMBRETASTATIN A4] was tested, and the Activity (MCF7 [2]) was 2.53%, the Activity (MCF7 [3]) was 16.05% and the Activity (MCF7 [4]) was 15.92%. The Activity (MCF7 [5]) was 65.5%, the Activity (MCF7 [6]) was “Active” and the Activity (MCF7 [7]) was “Active”.

With `COc1cc(C2NC(=O)c3ccccc3N2)ccc1OCCCCCBr` (stereo unspecified) the Activity (MCF7 [2]) was 1.61%, the Activity (MCF7 [3]) was 69% and the Activity (MCF7 [4]) was 12.75%. The Activity (MCF7 [5]) was 16.64%.

In the case of `COc1cc(C2NC(=O)c3ccccc3N2)ccc1OCCCCOc1cc(C2CC(c3cc(OC)c(OC)c(OC)c3)=NO2)ccc1OC` (stereo unspecified), the GI50 (A549) is reported as 150 nM, the GI50 (PC-3) is reported as 2800 nM and the GI50 (OVCAR-8) is reported as 180 nM. For the same compound, the GI50 (A2780) was 22 µM and the GI50 (KB) was 30 µM.

`COc1cccc2c1C(=O)c1c(O)c3c(c(O)c1C2=O)C[C@@](O)(C(=O)CO)C[C@@H]3O[C@H]1C[C@H](N)[C@H](O)[C@H](C)O1` [DOXORUBICIN HYDROCHLORIDE] was tested, and the GI50 (A549) was 130 nM, the GI50 (PC-3) was 160 nM and the GI50 (OVCAR-8) was 150 nM. For the same compound, the GI50 (A2780) was 0.18 µM and the GI50 (KB) was 0.19 µM.

`COc1cc(C2=NOC(c3cc(OC)c(OC)c(OC)c3)C2)cc(OC)c1O` (stereo unspecified) was tested, and the Activity (MCF7 [2]) was 0.5%, the Activity (MCF7 [3]) was 44.54% and the Activity (MCF7 [4]) was 20.6%. For the same compound, the Activity (MCF7 [5]) was 34.36%.

`COc1cc(C2NC(=O)c3ccccc3N2)ccc1OCCCOc1cc(C2CC(c3cc(OC)c(OC)c(OC)c3)=NO2)ccc1OC` (stereo unspecified) showed a GI50 (A549) of 170 nM, a GI50 (PC-3) of 2500 nM and a GI50 (OVCAR-8) of 170 nM. For the same compound, the GI50 (A2780) was 26 µM and the GI50 (KB) was 28 µM.

For `COc1cc(C2NC(=O)c3ccccc3N2)ccc1OCCCCOc1c(OC)cc(C2=NOC(c3cc(OC)c(OC)c(OC)c3)C2)cc1OC` (stereo unspecified), the GI50 (A549) was 14000 nM, the GI50 (PC-3) was 460 nM and the GI50 (OVCAR-8) was 300 nM. For the same compound, the GI50 (A2780) was greater than 100 µM and the GI50 (KB) was 21 µM.
